# Screens as filed in PubChem BioAssay.
# Shown are actives, neighbours in structure and some others; about 12% of the full set was active somewhere.
# CHOP inh: inhibitors of CHOP promoter induction, primary screen, cell-based, unfolded protein response, luciferase reporter; CHO-K1 CHOP-promoter luciferase, tunicamycin-induced, 15-18 h; actives 3.8% (n = 220,000); inhibition, % at 10 µM;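 active = compounds that reduced the stress-induced luciferase reporter signal by more than about 70% of percent inhibition, limit read from the data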;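 also: 0% = tunicamycin plus vehicle and 100% = wells without tunicamycin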
# MT stabilize HCS: microtubule stabilizers in HeLa cells, primary screen, imaging, high-content imaging. % tubulin-high responders, % at 10 µM. HeLa tubulin immunostaining HCS, 24 h; share of cells brighter than vehicle mean+2SD. actives 0.83% (n = 200,000). AID 2205, 2009;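 active = plate Z-score above 3 for both tubulin-high and condensed-nucleus cell shares, with cell loss under 80%, at 10 µM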;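 also: anti alpha tubulin signal scored within the nucleus-defined area of each cell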
# Lmaj promast: Leishmania major promastigote growth inhibition, primary screen; Leishmania major promastigotes, resazurin fluorescence viability; inhibition, % at 10 µM; actives 9% (n = 200,000); AID 1063, 2008; in the data active = inhibition above about 50%;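 also: promastigotes grown with compound for 44 hours at 28 °C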
# Autophagy HCS: autophagy modulators in MEF cells, primary screen, imaging, high-content, MEF GFP-LC3. calls only at 10 µM (by protocol). MEF GFP-LC3 puncta imaging; test concentration mostly 10 µM. actives 0.98% (n = 190,000);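 active = percentage of spot-positive cells more than 3 SD above its plate mean, without a fluorescence outlier flag or 80% toxicity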;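 also: spot-positive cell cutoff set from DMSO-treated cells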
# bCat nuc transl: modulators of beta-catenin nuclear translocation, primary screen, imaging, HeLa cells, immunofluorescence, high-content; nuclear translocation activity, % at 5 µM; AID 1665, 2009; actives 0.3% (n = 190,000);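 active = nuclear translocation activity above 50% at 5 µM, with a well cell count of 50 or more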;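 also: per-cell ratio of nuclear to cytoplasmic median beta-catenin stain intensity; plate controls were DMSO negative control for no effect and GSK-3 inhibitor IX positive control for full effect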
#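 test system = HeLa cells, endogenous beta-catenin | dosing = single 5 µM dose plus 0.02–20 µM confirmation series | times = compound treatment 24 h, 37°C, 5% CO2 | technique = beta-catenin immunofluorescence imaging with DAPI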
# Dynein transport: inhibitors of GR-EGFP nuclear translocation, primary screen, dynein cargo transport inhibitor project, imaging, high-content, 3617.4 mouse cells; AID 1381, 2008; z-score, hits read low; actives 0.47% (n = 220,000); test concentration mostly 20 µM; stimulated with dexamethasone, 1 µM; active compounds read low;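 active = plate z-score of nuclear minus cytoplasmic receptor signal below a set negative limit, without overly bright fluorescence or cell loss, cut at about -3.5 in these data, passing the limit was not always enough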;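 also: z-score of nuclear minus cytoplasmic ring GR-EGFP intensity difference per well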
#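 Buffer or medium: tet-free medium with charcoal-stripped serum / Also added: dexamethasone agonist, 1.0 µM final, for 30 min / Timing: induction 48 h, compound 1 h, agonist 30 min / Measured by: high-content fluorescence imaging after fixation / Read-out: nuclear-to-cytoplasmic GR-EGFP distribution per well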
# L major 1uM: Leishmania major promastigote growth inhibition, confirmation, 1 µM repeat of primary hits. actives 13% (n = 1,100). shares compounds with Lmaj promast. L. major promastigote growth, resazurin fluorescence, 48 h. AID 1258, 2008. inhibition, % at 1 µM;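 active = inhibition above about 50% in both repeat tests, limit read from the data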
# Active calls of the source: *; i = inactive; . = not tested or not shown.
SMILES,CHOP inh,MT stabilize HCS,Lmaj promast,Autophagy HCS,bCat nuc transl,Dynein transport,L major 1uM
CC1(C)C(=O)C=C[C@]2(C)[C@H]3CC[C@@]4(C)[C@H](c5ccoc5)OC(=O)[C@H]5O[C@]54[C@]3(C)[C@H](O)C[C@@H]12,42,12,100*,i,.,-2.6,88*
COc1ccccc1N1C(=O)NC(=O)/C(=C\c2cnn(-c3ccccc3)c2)C1=O,50,6,-1,i,-1,0.85,.
CCn1nc(/C=C/c2ccccc2)nc2c(=O)n(C)c(=O)nc1-2,105*,28*,101*,i,-2,-1.5,81*
COc1cccc(N2C(=O)NC(=O)/C(=C/c3ccc4c(c3)Cc3ccccc3-4)C2=O)c1,-12,1,8,i,-8,-0.96,.
CCC(=NCc1cccnc1)c1c(O)n(Cc2ccccc2)c(=O)[nH]c1=O,17,2,10,i,-4,-0.42,.
COc1ccc(N2C(=O)NC(=O)/C(=C/c3ccc(N4CCOCC4)cc3)C2=O)cc1,-20,4,-6,i,-4,-0.071,.
O=P(Nc1ccccc1)(Nc1ccccc1)Oc1ccc(Cl)cc1,-26,3,71*,i,-3,-0.91,-5
O=C(NCC(c1cccnc1)N1CCN(c2ccc(F)cc2)CC1)Oc1ccccc1 (stereo unspecified),18,3,93*,i,1,-0.69,78*
O=C1C2CCCN2C(c2cccnc2)N1c1ccc(Cl)c(Cl)c1 (stereo unspecified),5,6,96*,i,-1,1.6,8
Cc1ccccc1-n1c(O)c(C(c2ccncc2)c2c(O)n(-c3ccccc3C)c(=O)[nH]c2=O)c(=O)[nH]c1=O,6,.,.,.,-1,0.0099,.
CC(C)[C@H]1C(=O)O[C@H](C(C)C)C(=O)N(C)[C@@H](C(C)C)C(=O)O[C@H](C(C)C)C(=O)N(C)[C@@H](C(C)C)C(=O)O[C@H](C(C)C)C(=O)N1C,93*,4,100*,i,-5,-1.1,-7
CCOc1cccc(CNC2CN3CCC2CC3)c1 (stereo unspecified),29,2,99*,i,.,3.1,-19
CC[n+]1c(/C=C/N(C)c2ccccc2)sc2ccc(Cl)cc21,29,15,100*,i,.,1.4,100*
CN(C)c1ccc(/C=C2/C(=O)NC(=O)N(Cc3ccco3)C2=O)cc1,-15,6,-1,i,.,-0.93,.
CN(C)c1ccc(/C=C2/C(=N\O)C3CCN2CC3)cc1,-5,.,.,.,1,-0.25,.
CCCCc1ccc2[nH]cc(CCN)c2c1,21,2,100*,i,-2,-0.56,1
CC(C)C[C@H]1C(=O)N2CCCC2[C@]2(O)O[C@](NC(=O)[C@@H]3C=C4c5cccc6[nH]cc(c56)CC4N(C)C3)(C(C)C)C(=O)N12 (stereo partly specified),29,5,59*,i,5,-0.086,1
O=C1C2CCCN2C(c2ccncc2)N1c1ccc(Cl)c(Cl)c1 (stereo unspecified),36,6,0,i,0,-0.17,.
CCN1CCN(c2ccc(N)c(C)c2)CC1,26,5,-1,i,0,-1.2,.
CC(C)[C@@]1(NC(=O)[C@@H]2C[C@@H]3c4cccc5[nH]cc(c45)C[C@H]3N(C)C2)O[C@@]2(O)[C@@H]3CCCN3C(=O)[C@H](Cc3ccccc3)N2C1=O,-6,3,65*,i,-3,0.12,-2
Cn1cccc1CNCCc1ccccc1,-6,2,-5,i,-2,-0.45,.
CCOC(=O)c1cc(CC)sc1/N=C/c1c(O)[nH]c(=S)[nH]c1=O,-24,2,6,i,2,0.031,.
Cn1cccc1CNCCc1ccccc1F,-6,5,98*,i,0,-0.54,-17
